Bioassay records (PubChem BioAssay)
Shown are actives, neighbours in structure and some others; about 1.9% of the full set was active somewhere.
Runt-CBFb FRET = inhibitors of RUNX1 Runt–CBFb binding, primary screen, biochemical, FRET, Cerulean-Runt, Venus-CBFb, uHTS; AID 1496, 2009; Runt-related transcription factor 1 (Homo sapiens) + Core-binding factor subunit beta …; 0.46% of 220,000 active; inhibition, % at 20 µM; Cerulean-Runt/Venus-CBFb FRET ratio 530/480, 1 h;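 active = inhibition over about 50% at 20 µM in the single-dose screen, limit read from the data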;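 note: 0% = DMSO wells and 100% = excess unlabeled CBFb competitor control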
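Reagent – Venus-CBFb binding partner, 100 nM · Assay system – Cerulean-tagged RUNX1 Runt domain (FRET donor) fusion protein · Input – 100 nM per protein · Incubation – two 1 h room-temperature incubations shielded from light · Measured by – FRET fluorescence · Medium – Tris buffer pH 7.5 with salts and BSA · Benchmarks – unlabeled CBFb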
Tb hexokinase = Trypanosoma brucei hexokinase 1 inhibitors, primary screen, biochemical, G6PDH-coupled NADH absorbance, MLSCN library | inhibition, % at 10 µM | 0.11% of 220,000 active | AID 1430, 2008 | hexokinase 1 [Trypanosoma brucei] | recombinant TbHK1, G6PDH-coupled NADH A340;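 active = inhibition of 50% or more in the single-dose primary screen; inactive = inhibition below 50%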
Runt-SMMHC FRET = inhibitors of RUNX1 Runt–CBFb-SMMHC binding, primary screen, biochemical, FRET, Cerulean-Runt, Venus-CBFb-SMMHC, uHTS | Runt-related transcription factor 1 (Homo sapiens) + Core-binding factor subunit beta … | Cerulean-Runt/Venus-CBFb-SMMHC FRET ratio 530/480, 1 h | inhibition, % at 20 µM | 0.74% of 220,000 active;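 active = mean inhibition across duplicate retests at 20 µM reaching about 50%, limit read from the data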;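 note: 0% = DMSO wells and 100% = wells with excess untagged CBFb-SMMHC; inhibitors lower the FRET ratio by blocking Runt binding to CBFb-SMMHC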
Hck-Nef inh = inhibitors of Nef-activated human Hck kinase, primary screen, biochemical, Z-Lyte FRET, 384-well, Hck-YEEI; Tyrosine-protein kinase HCK (Homo sapiens), P08631; Recombinant Hck-YEEI plus Nef, Z-Lyte FRET kinase assay; inhibition, % at 20 µM; 0.68% of 220,000 active;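 active = Hck-Nef kinase inhibition above about 50%, limit read from the data; inactive = inhibition below that limit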;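 note: 0% = DMSO with Hck plus Nef and 100% = Hck alone without Nef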
Target sequence (P08631 whole entry, looked up): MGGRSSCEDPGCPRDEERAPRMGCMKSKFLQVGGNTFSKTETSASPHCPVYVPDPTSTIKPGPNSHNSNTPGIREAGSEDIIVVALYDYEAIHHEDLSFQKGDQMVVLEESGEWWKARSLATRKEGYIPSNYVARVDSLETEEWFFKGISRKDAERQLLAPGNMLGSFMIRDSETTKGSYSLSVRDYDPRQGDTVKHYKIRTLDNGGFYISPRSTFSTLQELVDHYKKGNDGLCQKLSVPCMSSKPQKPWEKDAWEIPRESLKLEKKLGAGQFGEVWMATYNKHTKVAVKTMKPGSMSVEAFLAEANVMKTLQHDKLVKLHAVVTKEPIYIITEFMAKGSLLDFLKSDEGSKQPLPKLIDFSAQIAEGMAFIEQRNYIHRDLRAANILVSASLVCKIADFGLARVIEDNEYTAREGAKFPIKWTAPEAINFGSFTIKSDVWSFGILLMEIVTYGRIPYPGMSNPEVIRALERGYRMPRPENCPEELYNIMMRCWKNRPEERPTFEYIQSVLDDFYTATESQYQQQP
RanGTP-Imp inh = inhibitors of RanGTP-importin-beta interaction, primary screen, biochemical, FRET, CFP-Ran, YFP-importin-beta, homogeneous; Ran GTPase (GTP-bound) - importin-beta complex; cell-free CFP-Ran/YFP-importin-beta FRET ratio; inhibition, % (test concentration not listed); 1.1% of 300,000 active; AID 2216, 2009;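 active = more than half of the replicate wells show a fall in the fluorescence ratio signal beyond about 16%, limit read from the data, passing the limit was not always enough; inconclusive = exactly half of the replicate wells pass the set limit; inactive = fewer than half of replicates pass the limit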;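 note: 0% = DMSO wells and 100% = Ran loaded with GDP instead of GTP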
An asterisk follows results filed as active; ? = inconclusive; · = not tested or not shown; ! = a repeat was not active.

SMILES | Runt-CBFb FRET | Tb hexokinase | Runt-SMMHC FRET | Hck-Nef inh | RanGTP-Imp inh
CCOCCN1CCN(C(=O)CN2CCCC2=O)CC1 | -2 | 36 | -2 | 0 | 1
NC(=O)c1c(N)sc2c1CCCC2 | 13 | -12 | -3 | -5 | -10
Cc1cc(C)nc(SCc2cc(=O)c(OC(=O)c3ccc(S(=O)(=O)N4CCCC4)cc3)co2)n1 | -1 | -6 | -4 | 7 | -2
N#C/C(=C\c1c(N2CCOCC2)nc2ccccn2c1=O)C(=O)NC1CCS(=O)(=O)C1 (stereo not drawn) | 10 | -21 | 82* | 7 | 3
COc1ccc(C2C(C#N)=C(N)Oc3cc(N)ccc32)cc1 (stereo not drawn) | · | · | · | · | 77*
Cc1cccc(C(=O)N2CCCC(CCC(=O)N3CCN(c4ccccn4)CC3)C2)c1 (stereo not drawn) | · | · | · | · | 0
COc1ccc(C(=O)NCCc2nnc3ccc(SCC(=O)N4CCCCC4)nn23)cc1 | · | · | · | · | 7
C=CCn1c2ccccc2c(=O)c2cc(C#Cc3ccsc3)ccc21 | · | · | · | · | 24*
O=C1C=C(Nc2ccc(Cl)cc2)CC(c2ccco2)C1 (stereo not drawn) | 1 | -18 | -1 | 10 | 29*
COc1ccccc1N1CCN(S(=O)(=O)c2cc(-c3cc(C)no3)ccc2C(C)C)CC1 | · | · | · | · | -3
COc1ccc(OC)c(N(CC(=O)N2CCCC2)S(=O)(=O)c2ccc(OC)c(OC)c2)c1 | -1 | -6 | -2 | -8 | -3
CC(=O)N(/N=C1\Sc2ccccc2C1=O)c1cccc(C)c1 | -6 | -4 | -8 | -1 | 23*
CCOCCCn1c(=N)c(C(=O)Nc2cc(C)on2)cc2c(=O)n3ccccc3nc21 | · | -2 | · | 68* | ·
N=c1c(C(=O)NC2CCCCC2)cc2c(=O)n3ccccc3nc2n1Cc1ccc(F)cc1 | · | · | · | · | 159*
N#Cc1nc(-c2ccco2)oc1NCCc1ccccc1 | 0 | -16 | 0 | 0 | 2
Cc1cccc(-n2c(O)c(C=Nc3ccccc3-c3n[nH]c(=S)[nH]c3=O)c3ccccc3c2=O)n1 | 7 | -17 | 10 | -14 | 5
CC(/C=N/NC(=O)c1cccs1)=C\c1ccco1 | 2 | -48 | 2 | 30 | 20*
Cc1ccc(C)c(N2CCN(S(=O)(=O)c3ccc4c(c3)CCC(=O)N4)CC2)c1 | 104* | -2 | 0 | 0 | 4
Cc1ccc2cc3c(NC(=O)C4CCCO4)nn(CC(C)C)c3nc2c1 (stereo not drawn) | 21 | -13 | 32 | 11 | 31*
COc1ccc(C2=NN(C(=O)CSc3nc4ncc(Cl)cc4[nH]3)C(c3ccco3)C2)cc1 (stereo not drawn) | 17 | 2 | 19 | 22 | -4
COc1ccc(C2N(c3ccccc3)CCN2c2ccccc2)cc1O | -1 | 3 | -2 | 13 | 25*
Cc1ccc(S(=O)(=O)c2cc3c(=O)n4cccc(C)c4nc3n(Cc3ccncc3)c2=N)cc1 | · | · | · | · | 112*
COc1cccc(Cn2c(N)c(C#N)c3nc4ccccc4nc32)c1OC | 37 | -3 | 22 | 10 | 9
CCOC(=O)N1CC=C2C(C#N)=C(N)C(C#N)(C#N)[C@H](c3ccccc3OCC)[C@H]2C1 | 0 | 17 | -1 | 6 | 3
O=C(CN1CCN(Cc2ccc3c(c2)OCO3)CC1)N1CCc2[nH]c3ccccc3c2C1 | -6 | -1 | -10 | 3 | 32*
SMILES | Runt-CBFb FRET | Tb hexokinase | Runt-SMMHC FRET | Hck-Nef inh | RanGTP-Imp inh
O=c1oc2cc(O)ccc2cc1S(=O)(=O)c1ccccc1 | · | · | · | · | 133*
Cc1ccc2nc3c(cc2c1)c(NC(=O)c1cccnc1)nn3C | 15 | -10 | 25 | 11 | 29*
CCN(c1ccccc1)S(=O)(=O)c1nnc(NC(=O)CC(C)C)s1 | · | · | · | · | -3
CCN1CCc2c(sc(NC(=O)c3ccc(S(=O)(=O)N(C)CC4CCCO4)cc3)c2C(N)=O)C1 (stereo not drawn) | · | · | · | · | 48*
CCOc1ccccc1CN1CCN(Cc2ccon2)CC1CCO (stereo not drawn) | 2 | -7 | 0 | 2 | -3
Cc1ccc(C(=O)COC(=O)c2cc(=O)[nH]c3ccccc23)cc1C | 0 | -10 | -3 | 41 | 37*
CCCn1nc(NS(=O)(=O)c2cccc3nonc23)c2cc3cc(C)ccc3nc21 | · | · | · | · | 2
CCOC(=O)c1ccc2nc(CCC(=O)N[C@H](C(=O)OC)C(C)C)c(=O)n(CC)c2c1 | -4 | -9 | -7 | 20 | 0
CC(=O)c1ccc(N2CCN(C(=O)C3CCN(S(=O)(=O)c4cccs4)CC3)CC2)cc1 | · | · | · | · | -1
Cc1ccc(Cn2c(=N)c(C(=O)NC3CCCCC3)cc3c(=O)n4ccccc4nc32)cc1 | · | · | · | · | 161*
S=C(Nc1ccc2nc(-c3ccccn3)c(-c3ccccn3)nc2c1)N1CCCCC1 | · | -18 | · | 16 | ·
CCCCNC(=O)Oc1c(Br)cc2sc(=O)oc2c1Br | 23 | 16 | 8 | 56* | ·
Cc1ccc2c(c1)C1C=CCC1C(C(=O)O)N2 (stereo not drawn) | 2 | 16 | 10 | 8 | 2
COc1nc(N)c(S(=O)(=O)c2ccccc2C)cc1C#N | 20 | 4 | 60* | 1 | 5
CCc1c(C)c(C#N)c2nc3ccccc3n2c1NCc1ccccn1 | 32 | -4 | 65* | 21 | 12
COc1ccc(CN(C(=O)c2ccc(C)cc2)C2CCS(=O)(=O)C2)cc1 (stereo not drawn) | · | · | · | · | 0
O=C(O)COc1ccccc1Cc1ccccc1 | 88* | 1 | 143 | -2 | 0
COC(=O)c1cc(OC)c(OC)cc1NC(=O)c1ccc(C)o1 | 1 | -23 | -7 | 1 | -3
CN1CCc2c(sc(N)c2C(N)=O)C1 | 101* | -9 | 143* | 1 | 86*
Cc1ccc2nc(N3CCN(C)CC3)c(C#N)cc2c1 | 4 | -4 | 12 | 5 | 6
O=S(=O)(NCc1nnc2c(C(F)(F)F)cc(Cl)cn12)c1ccccc1 | · | · | · | · | 4
CCc1nn(C)c(N)c1C | -2 | -5 | -4 | 18 | -1
COC(=O)C1=CN(c2cc(C)cc(C)c2)C=C(C(=O)OC)C1c1ccc(OC)c(O)c1 | · | · | · | · | -2
O=C(NCc1ccccc1)c1ccc2nc(-c3ccco3)c(-c3ccco3)nc2c1 | -1 | -4 | -46 | 2 | 25*
CCCNC(=S)Nc1ccc2nc(-c3ccccn3)c(-c3ccccn3)nc2c1 | · | -14 | -23 | 1 | 28*
CCCCn1c(N)c(N(CCC(C)C)C(=O)C2CC(=O)N(c3ccccc3OCC)C2)c(=O)[nH]c1=O (stereo not drawn) | · | · | · | · | -1
Cc1cccn2c(=O)c3cc(C(=O)NCC4CCCO4)c(=N)n(C4CCCC4)c3nc12 (stereo not drawn) | · | · | · | · | 187*
Oc1ccc2nnc3c(Br)cnn3c2c1 | · | · | · | · | 53*
CC(C)COC(=O)C(C#N)c1nc2ccccc2nc1N1CCN(Cc2ccccc2)CC1 (stereo not drawn) | 27 | -6 | 53 | -2 | ?
